Rows were chosen to be rich in hits. Some 3.5% of all compounds tested hit in one or more screens of this group.
HIV Env fusion: blocks HIV Env-driven cell-cell fusion; HeLa-JRFL Env/CEM21 cell fusion, luciferase; inhibition, % at 12.3 µM; 1.1% of 360,000 active; AID 651610;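 active means mean replicate inhibition score of at least 50 and every replicate individually at or above 50; inconclusive means only one of the two criteria met; inactive means mean below 50 and not all replicates reaching 50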;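 further: 0% = plate neutral controls and 100% = maraviroc near 300 nM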
esBAF inh: blocks esBAF chromatin remodeling in mouse ES cells. Bmi1-luciferase knock-in reporter, 24 h; 100% = twice the neutral-well signal. reporter increase, % at 12.5 µM. 2% of 350,000 active; in the data active means activation above about 40%; inconclusive means no clear call, values can overlap the other calls;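 further: 0% = median of the plate's neutral control wells and 100% = double that signal; a rise in the Bmi1 reporter signal indicates esBAF inhibition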
Cneo AK release: causes C. neoformans cell lysis; adenylate kinase release luminescence, 4 h; normalised: neutral wells 0, clomiphene wells 100; lysis activity, % at 15 µM; AID 651654; 0.2% of 360,000 active;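 active means mean lysis activity across replicates of at least 80%, whatever share of replicates individually reach that level; inactive means mean lysis activity below 80%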
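Test system: log-phase Cryptococcus neoformans yeast cells. Input: 5 × 10^6 yeast cells/mL. Medium: fresh YPD growth medium. Doses: single dose. Incubation: static 4 h at 37 °C with compound, 1 h detection. Measured by: luminescent adenylate kinase detection reagent. Read-out: signal increase indicating cell lysis. Benchmarks: Clomiphene.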
Wnt act: activates Wnt/beta-catenin signaling in a reporter cell assay; AID 743398; activator, plate reader; 1.2% of 300,000 active; activation, % at 9.35 µM; in the data active means activation above about 30%, passing the limit was not always enough; inconclusive means no clear call, values can overlap the other calls;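 further: 0% = neutral control wells and 100% = positive control wells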
ERAP1 inh: blocks human ERAP1 aminopeptidase activity | AID 652197 | 0.15% of 340,000 active | recombinant ERAP1, Leu-AMC fluorescence, 60 min | inhibition, % at 10.7 µM | Q9NZ08;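 active means mean replicate inhibition of at least 30%, or all replicates individually reaching that 30% level; inactive means mean below 30% and not every replicate reaching it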;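 further: 0% = neutral control wells and 100% = L-leucinethiol positive control wells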
MITF act: MITF TRPM1 promoter activation in melanoma cells | SK-MEL-5 TRPM1-promoter luciferase, 24 h; % of positive control, neutral wells = 0 | activation, % at 12.5 µM | 0.75% of 300,000 active | AID 588334;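 active means mean activation of at least 80% with every replicate also reaching 80%; inconclusive means mean reaches 80% but some replicate falls short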;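 further: 0% = neutral control wells and 100% = parthenolide positive control wells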
Starred values were filed as active, the others as inactive; i = inactive; ? = inconclusive; / = not tested or not shown; ! = not active in a repeat; [ ] = remark or other dose.

SMILES	HIV Env fusion	esBAF inh	Cneo AK release	Wnt act	ERAP1 inh	MITF act
CCCCN(C(=O)Cc1cccs1)c1nnc(-c2cccnc2)s1	-124	60*	-1	5	-3	99*
c1ccc(N2CCN(c3ncnc4c3oc3ccccc34)CC2)cc1	/	-2	-1	/	/	-6
C/C(=C/CCC(C)(O)C1CC[C@@]2(C)[C@@H]3CC=C4[C@@H](CC[C@H](O[C@H]5O[C@@H](CO)[C@H](O)[C@@H](O)[C@@H]5O)C4(C)C)[C@]3(C)C(=O)C[C@]12C)CO[C@@H]1O[C@H](CO)[C@@H](O)[C@H](O)[C@H]1O (stereo partly specified)	88*	5	-1	-4	2	1
COc1ccc(S(=O)(=O)N(C)C[C@H]2OCCCC[C@@H](C)Oc3ccc(NS(=O)(=O)c4ccccc4)cc3C(=O)N([C@H](C)CO)C[C@@H]2C)cc1	16[16.7 µM]	-4	0	/	-2	/
CCOC(=O)c1ccccc1NC(=O)Cn1c(=O)n(Cc2ccccc2)c(=O)c2c(C)c(C)sc21	58*	/	/	-4	/	3
N/C(=N\OC(=O)C(c1ccccc1)c1ccccc1)c1cccnc1	/	/	/	-2	6	4
CC(=O)NC[C@@H]1[C@@H](c2ccc(C3=CCCC3)cc2)[C@@H](CO)N1C(=O)NC(C)C	/	6	112*	/	/	/
CC(C)NC(=O)Nc1ccc2c(c1)C(=O)N([C@@H](C)CO)C[C@H](C)[C@H](CN(C)Cc1ccc3c(c1)OCO3)O2	/	-2	0	/	-1	/
O=C1C2C3C=CC(CC3)C2C(=O)N1/N=C/c1c[nH]c2ccccc12 (stereo unspecified)	-9	61*	/	1	1	50
O=C(N/N=C/c1ccccc1C(F)(F)F)c1ccc(O)cc1	-17	/	/	3	-2	86*
OCC1COC(c2ccccc2)=N1 (stereo unspecified)	-17	/	/	0	-1	/
CN(CC(=O)Nc1ccccc1C(F)(F)F)C(=O)CSc1nnc(-c2ccncc2)n1C	/	-9	0	-1	35*	-2
CCC(=O)Nc1ccc2c(c1)C(=O)N(C)C[C@H](OC)[C@@H](C)CN(CC1CC1)[C@@H](C)CO2	/	-2	7	/	0	/
C/C=C/c1ccc2c(c1)O[C@H](CN(C)C(=O)CN(C)C)[C@@H](C)CN([C@H](C)CO)S2(=O)=O	-2[16.7 µM]	-4	-2	/	-2	/
Cc1nn(-c2ccccc2)c(C)c1C(=O)OCC(=O)Nc1ccccc1	/	56*	5	21	-1	86*
Cc1cc(C)c(NC(=O)C2CCC(=O)N2)c(C)c1 (stereo unspecified)	11	2	735*	/	-1	5
C[C@@H]1CN([C@@H](C)CO)S(=O)(=O)c2ccc(-c3ccncc3)cc2O[C@H]1CN(C)C(=O)CC1CC1	-13[16.7 µM]	3	9	/	2	/
Cc1ccc2nc(N3C(=O)CNC3=S)sc2c1	3	/	-1	-2	-3	/
COc1cc(Cl)ccc1OCc1cc(C(=O)N2CCCCCC2)no1	-2	45*	0	1	-1	22
O=C(Nc1ccc(-c2ccc(N3CCCCC3)nn2)cc1)c1ccco1	-20	60*	-3	22	1	99*
Cc1cc(C)cc(NC(=S)NCC2CCN(C(C)c3ccccc3)C2)c1 (stereo unspecified)	10	6	8	-1	-1	-5
COc1ccc(OCc2nnc(SCC(=O)NC3CC3)n2C)cc1	5	1	2	0	-2	3
O=c1onc(-c2ccccc2)c2ccccc12	13	/	-3	0	/	/
CC(=O)N[C@@H]1C=C[C@@H](CC(=O)NCc2ccc(Cl)cc2)O[C@H]1CO	8[16.7 µM]	5	1	/	-3	/
O=C(Nc1nc2c(s1)CCCC2)c1ccc(N2C(=O)CCC2=O)cc1	-318	44*	-2	-1	1	37
SMILES	HIV Env fusion	esBAF inh	Cneo AK release	Wnt act	ERAP1 inh	MITF act
Cc1cc(=O)oc2cc(OCC(=O)Nc3cccc(S(=O)(=O)N(C)C)c3)ccc12	3	/	/	-3	-2	6
CN(C)C(=O)C[C@@H]1C=C[C@H](NC(=O)C2CC2)[C@@H](CO)O1	7[16.7 µM]	-4	-1	/	-2	/
C[C@@H]1CN([C@@H](C)CO)C(=O)c2cc(NC(=O)c3ccccc3)ccc2O[C@@H](C)CCCCO[C@H]1CN(C)C(=O)Nc1ccccc1	5[16.7 µM]	-5	-2	/	1	/
CC(C)NC(=O)N(C)C[C@@H]1OCCCC[C@H](C)Oc2ccc(NC(=O)c3ccccc3)cc2C(=O)N([C@H](C)CO)C[C@H]1C	18[16.7 µM]	/	91*	/	-2	/
C/C=C/c1ccc([C@H]2[C@@H](CO)N3C(=O)CN(S(=O)(=O)c4cccc(F)c4)C[C@@H]23)cc1	/	/	/	/	0	/
O=C(NCc1ccco1)Nc1ccc(Br)cc1Cl	-90	?	-7	/	/	91*
Cc1cc(/C=N/n2cnnc2)c(C)n1-c1ccc(OCc2ccc(F)cc2)cc1	66*	1	-27	1	/	-25
COc1ccc(S(=O)(=O)N[C@@H]2C=C[C@H](CC(=O)N3CCC(Cc4ccccc4)CC3)O[C@@H]2CO)cc1	63*[16.7 µM]	-13	3	/	3	/
Cc1nc(N2CCN(C(=O)c3ccco3)CC2)nc2c1C(=O)CCC2	2	41*	2	19	1	41
COc1ccccc1Nc1ncc(-c2cccs2)s1	/	54*	18	/	/	72
Cc1ccccc1/C(N)=N/OC(=O)/C=C/c1ccccc1	-168	38	-4	77*	/	58
CCCCSc1ncnc2c1ncn2C1CCCCO1 (stereo unspecified)	-35	16	-2	52*	-4	90*
Cc1cccc(S(=O)(=O)N2CCCCN3[C@H](CO)[C@H](c4ccc(C#CC(C)C)cc4)[C@@H]3C2)c1	/	/	-1	/	6	/
C=CCn1cnc2c(sc3nc(C)cc(C)c32)c1=O	-3	/	/	30	/	/
COc1ccc2nc(N/C(N)=N/S(C)(=O)=O)nc(C)c2c1	61*	21	0	15	0	-3
COc1cc(C(=O)Oc2ccccc2N)cc(OC)c1OC	/	0	92*	/	/	1
COc1ccc(-n2nc(C(=O)NCC(=O)N3CCN(c4ccccc4)CC3)c3ccccc3c2=O)cc1OC	-32	45*	-5	14	0	47
CNC[C@@H]1Oc2ccc(NC(=O)C3CC3)cc2CC(=O)N([C@@H](C)CO)C[C@H]1C	-5[16.7 µM]	2	-3	/	5	/
C[C@@H]1CCCCO[C@H](CN(C)Cc2ccncc2)[C@H](C)CN([C@H](C)CO)C(=O)c2cc(NS(=O)(=O)c3cn(C)cn3)ccc2O1	-6[16.7 µM]	-3	-1	/	-2	/
C[C@H](CO)N1C[C@H](C)[C@@H](CN(C)Cc2ccc(C(F)(F)F)cc2)Oc2ccc(NC(=O)Cn3cnnn3)cc2C1=O	-19[16.7 µM]	1	-3	/	0	/
COc1ccc(Cc2nc3ccc(C(=O)N(C)CCn4ccnc4)cc3o2)cc1OC	-41	48*	6	20	0	9
C[C@@H]1CCCCO[C@@H](CN(C)C(=O)Nc2ccc3c(c2)OCO3)[C@@H](C)CN([C@@H](C)CO)C(=O)c2cc(NC(=O)Nc3ccccc3)ccc2O1	-33[16.7 µM]	-4	-3	/	0	/

Screening data from PubChem BioAssay.
